Calls of active or inactive are those of the source. The calls are words filed in the database; no cut-off is given here.
Key:
[1] = Half life in Sprague-Dawley rat at 10 mg/kg, po by LC/MS/MS analysis; format: ADME, organism-based; parameters: dose 10 mg/kg, route oral; conditions: in vivo
Summary of the method: (§1)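 Sprague-Dawley rats dosed orally at 10 mg/kg; blood drawn at various time points into lithium heparin tubes, centrifuged, plasma stored at −20 °C until analysis. Values are mean ± SEM of at least three experiments.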

Mus musculus [2] = assay: Antiobesity activity in diet-induced obese C57BL/6J mouse assessed as reduction of body weight at 10 mg/kg, po qd for 35 days; format: functional, organism-based; parameters: dose 10 mg/kg
Summary of the method: (§2)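 DIO mice aged 20–24 weeks, kept on high-fat diet throughout, group-housed at 25 °C on a 12 h/12 h light-dark cycle, conditioned to water gavage for 5 days. Dosed orally once daily for 35 days with vehicle (0.1% Tween 80) or compound at 10 mg/kg, 1 h before dark cycle; n = 9–10/group. Food intake and body weight measured weekly; visceral fat mass at study end.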

Cannabinoid receptor 2 = Cannabinoid receptor 2 (Homo sapiens, UniProt P34972); assay: Displacement of [3H]-CP-55940 from human CB2 receptor expressed in CHO cells pretreated for 10 mins measured after 3 hrs by scintillation counting; format: cell-based
Sequence of Cannabinoid receptor 2 (P34972 whole entry): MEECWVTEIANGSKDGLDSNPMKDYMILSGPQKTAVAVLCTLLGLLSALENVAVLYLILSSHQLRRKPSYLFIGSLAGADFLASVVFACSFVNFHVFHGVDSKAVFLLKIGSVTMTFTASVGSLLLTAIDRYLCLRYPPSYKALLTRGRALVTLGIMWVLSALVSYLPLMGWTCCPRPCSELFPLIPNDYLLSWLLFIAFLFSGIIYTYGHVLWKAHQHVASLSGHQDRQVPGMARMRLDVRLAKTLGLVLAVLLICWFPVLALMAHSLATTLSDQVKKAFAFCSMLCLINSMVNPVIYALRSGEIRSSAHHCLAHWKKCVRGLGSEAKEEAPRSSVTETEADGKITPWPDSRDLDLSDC
Summary of the method: (§3)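 Whole-cell binding in CHO cells stably expressing hCB1 or hCB2, serum-starved in serum-free F12 for 3 h, pretreated with varying compound concentrations 10 min, then [3H]-CP-55940 added; 3 h at 37 °C. Cells washed 5× with warm PBS, lysed in PBS/1% SDS, bound radioactivity counted. Triplicate; Ki from nonlinear-regression IC50 via Cheng-Prusoff; mean ± SEM, n = 3 independent experiments.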

Mus musculus [3] = assay: Antiobesity activity in diet-induced obese C57BL/6J mouse assessed as reduction in visceral fat mass at 10 mg/kg, po qd for 35 days; format: functional, organism-based; parameters: dose 10 mg/kg; summary of the method: as §2
[4] = AUC (0 to infinity) in Sprague-Dawley rat at 10 mg/kg, po by LC/MS/MS analysis; format: ADME, organism-based; parameters: time infinity, dose 10 mg/kg, route oral; conditions: plasma; summary of the method: as §1
[5] = Cmax in Sprague-Dawley rat at 10 mg/kg, po by LC/MS/MS analysis; format: ADME, organism-based; parameters: dose 10 mg/kg, route oral; conditions: in vivo; summary of the method: as §1
[6] = Oral bioavailability in Sprague-Dawley rat at 10 mg/kg by LC/MS/MS analysis; format: ADME, organism-based; conditions: in vivo; summary of the method: as §1
[7] = Ratio of drug level in brain to plasma in Sprague-Dawley rat at 10 mg/kg, po measured 9 hrs post dose by LC/MS/MS analysis; format: ADME, organism-based; parameters: dose 10 mg/kg, route oral; conditions: read-out: BPR
Summary of the method: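 Rats given 10 mg/kg orally and sacrificed at 3, 5 and 9 h post-dose; whole brain and blood collected and stored at −20 °C; brain/plasma ratio reported at 9 h. Mean ± SEM, at least three experiments.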

Cannabinoid receptor 1 [8] = biological target: T1, Cannabinoid receptor 1 (Homo sapiens, UniProt P21554); assay: Antagonist activity at human CB1 receptor expressed in CHO cells coexpressing Galpha15/16 assessed as inhibition of CP55940-induced Ca2+ release after 10 mins by micro plate reader assay; format: functional, cell-based
T1 sequence (P21554 whole entry): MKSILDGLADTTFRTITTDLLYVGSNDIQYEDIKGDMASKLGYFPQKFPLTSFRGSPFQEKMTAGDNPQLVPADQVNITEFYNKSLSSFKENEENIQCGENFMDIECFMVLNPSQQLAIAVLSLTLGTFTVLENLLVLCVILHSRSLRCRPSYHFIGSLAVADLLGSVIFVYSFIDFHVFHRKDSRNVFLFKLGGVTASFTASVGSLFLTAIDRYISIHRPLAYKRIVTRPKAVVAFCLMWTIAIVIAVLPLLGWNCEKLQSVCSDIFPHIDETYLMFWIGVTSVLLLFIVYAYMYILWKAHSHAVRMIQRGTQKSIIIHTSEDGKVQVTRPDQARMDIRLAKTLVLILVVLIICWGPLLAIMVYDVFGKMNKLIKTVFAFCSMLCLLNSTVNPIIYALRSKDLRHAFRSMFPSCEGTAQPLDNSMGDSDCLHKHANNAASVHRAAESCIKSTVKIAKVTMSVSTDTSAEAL
Summary of the method: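 CHO-hCB1 cells co-expressing Gα15/16 loaded with fluo-4 AM in HBSS (with […] sulfinpyrazone, pH 7.4) at 37 °C for 50 min, washed, then given test compound at various concentrations (DMSO final 1%) for 10 min at room temperature before CP55940 addition; intracellular calcium read at ex 485/em 525 nm. Triplicate; IC50 from dose-response curves, mean ± SEM, n = 3.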

[9] = Tmax in Sprague-Dawley rat at 10 mg/kg, po by LC/MS/MS analysis; format: ADME, organism-based; parameters: dose 10 mg/kg, route oral; conditions: in vivo; summary of the method: as §1
Cannabinoid receptor 1 [10] = biological target: T1, Cannabinoid receptor 1; assay: Displacement of [3H]-CP-55940 from human CB1 receptor expressed in CHO cells pretreated for 10 mins measured after 3 hrs by scintillation counting; format: cell-based; summary of the method: as §3
Mus musculus [11] = assay: Antiobesity activity in diet-induced obese C57BL/6J mouse assessed as reduction in food intake at 10 mg/kg, po qd for 35 days; format: functional, organism-based; parameters: dose 10 mg/kg; summary of the method: as §2

| half-life [1] | Ki (Cannabinoid receptor 2) | AUC(0-inf) [4] | Cmax [5] | bioavailability [6] | Kp at 9 h [7] | IC50 (Cannabinoid receptor 1 [8]) | Tmax [9] | Ki (Cannabinoid receptor 1 [10]) | Compound | Activity (Mus musculus [2]) | Activity (Mus musculus [3]) | Activity (Mus musculus [11]) |
| --- | --- | --- | --- | --- | --- | --- | --- | --- | --- | --- | --- | --- |
| 3.8 h | 227 nM | 655 ng·h/mL | 116 ng/mL | 15% | 0.88 | 0.9 nM | 1.2 h | 0.2 nM | Cc1ccc([C@H](c2ccc(Cl)cc2Cl)N2CCN(C(=O)NC3CCCCC3)CC2)cc1 | Active | Active | inactive |
| 2.3 h |  | 883 ng·h/mL | 180 ng/mL | 8% | 0.91 |  | 2.4 h |  | Cc1ccc(C(c2ccc(Cl)cc2Cl)N2CCN(C(=O)NC3CCCCC3)CC2)cc1 (racemic) |  |  |  |
| 3.4 h | 242 nM | 695 ng·h/mL | 128 ng/mL | 6% | 1.42 | 21.5 nM | 1.3 h | 1.1 nM | Cc1ccc([C@@H](c2ccc(Cl)cc2Cl)N2CCN(C(=O)NC3CCCCC3)CC2)cc1 | inactive |  | inactive |

— ChEMBL document CHEMBL1909527, “Asymmetric synthesis and biological evaluation of N-cyclohexyl-4-[1-(2,4-dichlorophenyl)-1-(p-tolyl)methyl]piperazine-1-carboxamide as hCB1 receptor antagonists” (Eur J Med Chem, 2011)
